Test results from ChEMBL document CHEMBL1123589, “Phenylpiperazine-based radiopharmaceuticals for brain imaging. 3. Synthesis and evaluation of radioiodinated 1-alkyl-4-phenylpiperazines” (J Med Chem, 1987).

Experiments:
Settings in all cases: in vivo
Rattus norvegicus [1] = experiment: The biodistribution of the [125I]-labeled compound in rats after intravenous injection was evaluated in adrenal at 0.25 hrs; value ranges from 0.97-1.66 (ID.kg/g); format: ADME, organism-based
How it was run: (§1)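 Male Sprague-Dawley rats (250–300 g) under ether anesthesia received 10–15 μCi of NCA radioiodinated (125I) tracer iv in 0.1 mL saline. Groups of 3 were killed at 0.25, 1 and 4 h. Blood and tissues were excised, weighed and counted in a γ-well scintillation counter. Values are % injected dose × body mass (kg) per g tissue, given as mean with range.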

Rattus norvegicus [2] = experiment: The biodistribution of the [125I]-labeled compound in rats after intravenous injection was evaluated in adrenal at 1.00 hrs; value ranges from 0.61-1.12 (ID.kg/g); format: ADME, organism-based; how it was run: as §1
Rattus norvegicus [3] = experiment: The biodistribution of the [125I]-labeled compound in rats after intravenous injection was evaluated in adrenal at 4.00 hrs; value ranges from 0.39-0.45 (ID.kg/g); format: ADME, organism-based; how it was run: as §1
Rattus norvegicus [4] = experiment: The biodistribution of the [125I]-labeled compound in rats after intravenous injection was evaluated in blood at 0.25 hrs (ID.kg/g); format: ADME, organism-based
How it was run: (§2)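 Male Sprague-Dawley rats (250–300 g) under ether anesthesia were given an iv injection of no-carrier-added 125I-labelled agent (10–15 μCi in 0.1 mL saline). The agent was iodinated with chloramine-T in acetate buffer and purified by C-18 HPLC. Groups of N = 3 were killed at 0.25, 1 and 4 h. Blood and tissues were weighed and γ-counted. Values are % ID·kg/g, mean (range).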

Rattus norvegicus [5] = experiment: The biodistribution of the [125I]-labeled compound in rats after intravenous injection was evaluated in blood at 1.00 hrs (ID.kg/g); format: ADME, organism-based; how it was run: as §2
Rattus norvegicus [6] = experiment: The biodistribution of the [125I]-labeled compound in rats after intravenous injection was evaluated in blood at 4.00 hrs (ID.kg/g); format: ADME, organism-based; how it was run: as §2
Rattus norvegicus [7] = experiment: The biodistribution of the [125I]-labeled compound in rats after intravenous injection was evaluated in thyroid at 1.00 hrs; value ranges from 2.47-2.81 (ID.kg/g); format: ADME, organism-based, Thyroid gland
Rattus norvegicus [8] = experiment: The biodistribution of the [125I]-labeled compound in rats after intravenous injection was evaluated in brain at 0.25 hrs; value ranges from 0.25-0.30 (ID.kg/g); format: ADME, organism-based; how it was run: as §1
Rattus norvegicus [9] = experiment: The biodistribution of the [125I]-labeled compound in rats after intravenous injection was evaluated in heart at 0.25 hrs; value ranges from 0.23-0.28 (ID.kg/g); format: ADME, organism-based; how it was run: as §1
Rattus norvegicus [10] = experiment: The biodistribution of the [125I]-labeled compound in rats after intravenous injection was evaluated in heart at 1.00 hrs; value ranges from 0.16-0.21 (ID.kg/g); format: ADME, organism-based; how it was run: as §1
Rattus norvegicus [11] = experiment: The biodistribution of the [125I]-labeled compound in rats after intravenous injection was evaluated in heart at 4.00 hrs (ID.kg/g); format: ADME, organism-based; how it was run: as §1
Rattus norvegicus [12] = experiment: The biodistribution of the [125I]-labeled compound in rats after intravenous injection was evaluated in lung at 4.00 hrs; value ranges from 0.35-0.36 (ID.kg/g); format: ADME, organism-based; how it was run: as §1
Rattus norvegicus [13] = experiment: The biodistribution of the [125I]-labeled compound in rats after intravenous injection was evaluated in muscle at 0.25 hrs (ID.kg/g); format: ADME, organism-based, Muscle tissue
How it was run: (§3)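 Male Sprague-Dawley rats (250–300 g) under ether anesthesia given iv 0.1 mL saline containing 10–15 μCi of NCA ¹²⁵I-labeled agent (chloramine-T iodination, HPLC-purified). Groups of 3 killed at 0.25, 1 and 4 h. Blood and tissues excised, weighed and γ-counted. Values are mean (range) of % injected dose × body mass (kg) per gram of tissue.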

Rattus norvegicus [14] = experiment: The biodistribution of the [125I]-labeled compound in rats after intravenous injection was evaluated in muscle at 4.00 hrs (ID.kg/g); format: ADME, organism-based, Muscle tissue; how it was run: as §3
Rattus norvegicus [15] = experiment: The biodistribution of the [125I]-labeled compound in rats after intravenous injection was evaluated in thyroid at 4.00 hrs; value ranges from 2.51-3.60 (ID.kg/g); format: ADME, organism-based, Thyroid gland
Rattus norvegicus [16] = experiment: The biodistribution of the [125I]-labeled compound in rats after intravenous injection was evaluated in brain at 4.00 hrs; value ranges from 0.11-0.13 (ID.kg/g); format: ADME, organism-based; how it was run: as §1
Rattus norvegicus [17] = experiment: The biodistribution of the [125I]-labeled compound in rats after intravenous injection was evaluated in thyroid at 0.25 hrs; value ranges from 2.05-2.47 (ID.kg/g); format: ADME, organism-based, Thyroid gland
Rattus norvegicus [18] = experiment: The biodistribution of the [125I]-labeled compound in rats after intravenous injection was evaluated in fat at 0.25 hr (ID. kg/g); format: ADME, organism-based, Adipose tissue; how it was run: as §2
Rattus norvegicus [19] = experiment: The biodistribution of the [125I]-labeled compound in rats after intravenous injection was evaluated in fat at 1.00 hrs (ID.kg/g); format: ADME, organism-based, Adipose tissue; how it was run: as §2
Rattus norvegicus [20] = experiment: The biodistribution of the [125I]-labeled compound in rats after intravenous injection was evaluated in brain at 1.00 hrs; value ranges from 0.21-0.27 (ID.kg/g); format: ADME, organism-based; how it was run: as §1
Rattus norvegicus [21] = experiment: The biodistribution of the [125I]-labeled compound in rats after intravenous injection was evaluated in fat at 4.00 hrs (ID.kg/g); format: ADME, organism-based, Adipose tissue; how it was run: as §2
Rattus norvegicus [22] = experiment: The biodistribution of the [125I]-labeled compound in rats after intravenous injection was evaluated in kidney at 4.00 hrs; value ranges from 0.23-0.24 (ID.kg/g); format: ADME, organism-based; how it was run: as §1
Rattus norvegicus [23] = experiment: The biodistribution of the [125I]-labeled compound in rats after intravenous injection was evaluated in liver at 4.00 hrs; value ranges from 0.19-0.22 (ID.kg/g); format: ADME, organism-based; how it was run: as §1
Rattus norvegicus [24] = experiment: The biodistribution of the [125I]-labeled compound in rats after intravenous injection was evaluated in lung at 0.25 hrs; value ranges from 1.14-1.30 (ID.kg/g); format: ADME, organism-based; how it was run: as §1
Rattus norvegicus [25] = experiment: The biodistribution of the [125I]-labeled compound in rats after intravenous injection was evaluated in lung at 1.00 hrs; value ranges from 0.86-0.96 (ID.kg/g); format: ADME, organism-based; how it was run: as §1
Rattus norvegicus [26] = experiment: The biodistribution of the [125I]-labeled compound in rats after intravenous injection was evaluated in liver at 1.00 hrs; value ranges from 0.30-0.36 (ID.kg/g); format: ADME, organism-based; how it was run: as §1
Rattus norvegicus [27] = experiment: The biodistribution of the [125I]-labeled compound in rats after intravenous injection was evaluated in kidney at 0.25 hr; value ranges from 0.49-0.61 (ID.kg/g); format: ADME, organism-based; how it was run: as §1
Rattus norvegicus [28] = experiment: The biodistribution of the [125I]-labeled compound in rats after intravenous injection was evaluated in kidney at 1.00 hrs; value ranges from 0.43-0.47 (ID.kg/g); format: ADME, organism-based; how it was run: as §1
Rattus norvegicus [29] = experiment: The biodistribution of the [125I]-labeled compound in rats after intravenous injection was evaluated in liver at 0.25 hr; value ranges from 0.32-0.39 (ID.kg/g); format: ADME, organism-based; how it was run: as §1
Rattus norvegicus [30] = experiment: The biodistribution of the [125I]-labeled compound in rats after intravenous injection was evaluated in muscle at 1.00 hrs (ID.kg/g); format: ADME, organism-based, Muscle tissue; how it was run: as §3

Ic1ccc(N2CCN(C3CCCCC3)CC2)cc1
Biodistribution (Rattus norvegicus [1]): 1.66% | Biodistribution (Rattus norvegicus [2]): 1.12% | Biodistribution (Rattus norvegicus [3]): 0.45% | Biodistribution (Rattus norvegicus [4]): 0.01 % ID·kg/g | Biodistribution (Rattus norvegicus [5]): 0.01 % ID·kg/g | Biodistribution (Rattus norvegicus [6]): 0.01 % ID·kg/g | Biodistribution (Rattus norvegicus [7]): 2.81% | Biodistribution (Rattus norvegicus [8]): 0.3% | Biodistribution (Rattus norvegicus [9]): 0.28% | Biodistribution (Rattus norvegicus [10]): 0.21% | Biodistribution (Rattus norvegicus [11]): 0.08% | Biodistribution (Rattus norvegicus [12]): 0.36% | Biodistribution (Rattus norvegicus [13]): 0.03 % ID·kg/g | Biodistribution (Rattus norvegicus [14]): 0.01 %ID·kg/g | Biodistribution (Rattus norvegicus [15]): 3.6% | Biodistribution (Rattus norvegicus [16]): 0.13% | Biodistribution (Rattus norvegicus [17]): 2.47% | Biodistribution (Rattus norvegicus [18]): 0.01 % ID·kg/g | Biodistribution (Rattus norvegicus [19]): 0.01 % ID·kg/g | Biodistribution (Rattus norvegicus [20]): 0.27% | Biodistribution (Rattus norvegicus [21]): 0.01% | Biodistribution (Rattus norvegicus [22]): 0.24% | Biodistribution (Rattus norvegicus [23]): 0.22% | Biodistribution (Rattus norvegicus [24]): 1.3% | Biodistribution (Rattus norvegicus [25]): 0.96% | Biodistribution (Rattus norvegicus [26]): 0.36% | Biodistribution (Rattus norvegicus [27]): 0.61% | Biodistribution (Rattus norvegicus [28]): 0.47% | Biodistribution (Rattus norvegicus [29]): 0.39% | Biodistribution (Rattus norvegicus [30]): 0.03 %ID·kg/g
